Laboratory results taken from ChEMBL document CHEMBL1146374, “Clubbed triazoles: a novel approach to antitubercular drugs” (Eur J Med Chem, 2007).
Converted amounts (≈) assume the structure as drawn.

What was measured:
Staphylococcus aureus = assay: Antibacterial activity against Staphylococcus aureus at 50 to 100 uM after 24 hrs by well diffusion method; format: functional
Method in brief: (§1)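 Agar well diffusion: nutrient agar plates with 10 mm wells cut by sterile cork borer; 24-h subcultured bacteria swabbed onto the plates from nutrient broth. Compounds were dissolved in chloroform and added to wells at […]. Gentamycin served as the standard antibiotic.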

Escherichia coli = assay: Antibacterial activity against Escherichia coli at 50 to 100 uM after 24 hrs by well diffusion method; format: functional; method in brief: as §1
[1] = Cytotoxicity against Vero-C1008 cells at 6.25 to 50 ug/ml; format: cell-based; conditions: chlorocebus sabaeus
Method in brief: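 Vero-C-1008 cells were exposed to compounds at several concentrations across 6.25–50 µg/ml. Cytotoxicity was read out by neutral red uptake.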

[2] = tested on: Mycobacterium tuberculosis; assay: (§2) Antituberculosis activity against Mycobacterium tuberculosis H37Rv by Microplate Alamar Blue Assay; format: functional
Method in brief: (§3)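 MIC against M. tuberculosis H37Rv (ATCC 27294) in BACTEC 12B medium by broth microdilution (MABA). Primary actives were retested at lower concentrations. MIC is the lowest concentration giving a […] fluorescence reduction versus controls. Fluorescent compounds were run in the BACTEC 460 radiometric system. Rifampin was the reference.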

Salmonella typhi = assay: Antibacterial activity against Salmonella typhi at 50 to 100 uM after 24 hrs by well diffusion method; format: functional, Salmonella enterica subsp. enterica serovar Typhi
Method in brief: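 Agar well diffusion on nutrient agar plates; wells cut with a 10 mm sterile cork borer. Plates swabbed with 24-h subcultured bacteria from nutrient broth. Compounds dissolved in chloroform and added to wells at a range of concentrations. Gentamycin was the standard.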

[3] = tested on: Mycobacterium tuberculosis; assay: as §2; format: functional; method in brief: as §3; remark: listed apart in the source
[4] = tested on: Mycobacterium tuberculosis; assay: Growth inhibition of Mycobacterium tuberculosis H37Rv at 6.25 ug/ml by Microplate Alamar Blue Assay; format: functional; conditions: read-out: GI
Method in brief: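 Primary single-concentration screen against M. tuberculosis H37Rv (ATCC 27294) in BACTEC 12B medium by MABA broth microdilution, read as % inhibition. Compounds that fluoresce were tested in the BACTEC 460 radiometric system. More than 95% inhibition was the activity cutoff.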

Pseudomonas aeruginosa = assay: Antibacterial activity against Pseudomonas aeruginosa at 50 to 100 uM after 24 hrs by well diffusion method; format: functional; method in brief: as §1

Compound	zone of inhibition (Staphylococcus aureus)	zone of inhibition (Escherichia coli)	Activity [1]	MIC [2]	Inhibition (Salmonella typhi)	MIC [3]	inhibition of growth at 6.25 µg/mL [4]	zone of inhibition (Pseudomonas aeruginosa)	inhibition (Staphylococcus aureus)	inhibition (Escherichia coli)	inhibition (Salmonella typhi; Salmonella enterica subsp. enterica serovar Typhi)	inhibition (Pseudomonas aeruginosa)
O=C(CSc1nnc(Cc2csc(NC(=O)c3ccccc3)n2)n1NC(=O)c1ccccc1)N/N=C/c1ccccc1	32 mm	30 mm	Non-toxic	< 6.25 µg/mL	27%	0.39 µM (≈ 0.233 µg/mL)	98%	30 mm				
O=C(CCl)NNC(=O)CSc1nnc(Cc2csc(NC(=O)c3ccccc3)n2)n1NC(=O)c1ccccc1			Non-toxic	< 6.25 µg/mL								
O=C(O)CCNc1nc(Cc2nnc(SCC(=O)NNC(=O)CCl)n2NC(=O)c2ccccc2)cs1			Non-toxic	< 6.25 µg/mL								
O=C(O)CCNc1nc(Cc2nnc(SCSc3nnc(Cc4csc(NCCC(=O)O)n4)n3NC(=O)c3ccccc3)n2NC(=O)c2ccccc2)cs1	18 mm	10 mm	Non-toxic	< 6.25 µg/mL	12%			16 mm				
Nn1c(S)nnc1Cc1csc(NC(=O)CCl)n1	18 mm	14 mm	Non-toxic	< 6.25 µg/mL	12%			17 mm				
O=C(CSc1nnc(Cc2csc(NC(=O)CCl)n2)n1NC(=O)c1ccccc1)N/N=C/c1ccccc1			Non-toxic	< 6.25 µg/mL		0.78 µM (≈ 0.444 µg/mL)	98%					
COC(=O)CSc1nnc(Cc2csc(NCCC(=O)O)n2)n1NC(=O)c1ccccc1	16 mm	12 mm	Non-toxic	< 6.25 µg/mL	12%			18 mm				
NNC(=O)CSc1nnc(Cc2csc(NCCC(=O)O)n2)n1NC(=O)c1ccccc1	20 mm	14 mm	Non-toxic	< 6.25 µg/mL	12%	6.25 µM (≈ 2.98 µg/mL)	96%	18 mm				
Nn1c(S)nnc1Cc1csc(NC(=O)c2ccccc2)n1	22 mm	18 mm	Non-toxic	< 6.25 µg/mL	14%			20 mm				
CC(=O)NNC(=O)CSc1nnc(Cc2csc(NCCC(=O)O)n2)n1NC(=O)c1ccccc1			Non-toxic	< 6.25 µg/mL								
O=C(Nc1nc(Cc2nnc(SCSc3nnc(Cc4csc(NC(=O)c5ccccc5)n4)n3NC(=O)c3ccccc3)n2NC(=O)c2ccccc2)cs1)c1ccccc1	11 mm	16 mm	Non-toxic	< 6.25 µg/mL	12%			24 mm				
O=C(CCl)Nc1nc(Cc2nnc(S)n2NC(=O)c2ccccc2)cs1	20 mm	18 mm	Non-toxic	< 6.25 µg/mL	14%			20 mm				
GENTAMICIN									34%	31%	30%	35%
CC(=O)NNC(=O)CSc1nnc(Cc2csc(NC(=O)c3ccccc3)n2)n1NC(=O)c1ccccc1			Non-toxic	< 6.25 µg/mL								
CC(=O)Nc1nc(Cc2nnc(SCc3nnc(S)n3N)n2NC(=O)c2ccccc2)cs1	14 mm	12 mm	Non-toxic	< 6.25 µg/mL	18%			16 mm				
N#CCSc1nnc(Cc2csc(NC(=O)CCl)n2)n1NC(=O)c1ccccc1	20 mm	10 mm	Non-toxic	< 6.25 µg/mL	10%			16 mm				
O=C(O)CCNc1nc(Cc2nnc(S)n2NC(=O)c2ccccc2)cs1	11 mm	15 mm	Non-toxic	< 6.25 µg/mL	22%			17 mm				
COC(=O)CSc1nnc(Cc2csc(NC(=O)c3ccccc3)n2)n1NC(=O)c1ccccc1	22 mm	20 mm	Non-toxic	< 6.25 µg/mL	20%			22 mm				
CC(=O)Nc1nc(Cc2nnc(SCSc3nnc(Cc4csc(NC(C)=O)n4)n3NC(=O)c3ccccc3)n2NC(=O)c2ccccc2)cs1	16 mm	12 mm	Non-toxic	< 6.25 µg/mL	12%			16 mm				
O=C(O)CCNc1nc(Cc2nnc(SCC(=O)NNC(=O)c3ccccc3)n2NC(=O)c2ccccc2)cs1			Non-toxic	< 6.25 µg/mL								

Compound	zone of inhibition (Staphylococcus aureus)	zone of inhibition (Escherichia coli)	Activity [1]	MIC [2]	Inhibition (Salmonella typhi)	MIC [3]	inhibition of growth at 6.25 µg/mL [4]	zone of inhibition (Pseudomonas aeruginosa)	inhibition (Staphylococcus aureus)	inhibition (Escherichia coli)	inhibition (Salmonella typhi; Salmonella enterica subsp. enterica serovar Typhi)	inhibition (Pseudomonas aeruginosa)
O=C(Nc1nc(Cc2nnc(S)n2NC(=O)c2ccccc2)cs1)c1ccccc1	16 mm	10 mm	Non-toxic	< 6.25 µg/mL	18%			10 mm				
O=C(CSc1nnc(Cc2csc(NC(=O)c3ccccc3)n2)n1NC(=O)c1ccccc1)NNC(=O)c1ccccc1			Non-toxic	< 6.25 µg/mL								
N#CCSc1nnc(Cc2csc(NCCC(=O)O)n2)n1NC(=O)c1ccccc1	26 mm	20 mm	Non-toxic	< 6.25 µg/mL	20%			24 mm				
Nn1c(S)nnc1CSc1nnc(Cc2csc(NC(=O)CCl)n2)n1NC(=O)c1ccccc1	12 mm	10 mm	Non-toxic	< 6.25 µg/mL	14%			10 mm				
Nn1c(S)nnc1CSc1nnc(Cc2csc(NCCC(=O)O)n2)n1NC(=O)c1ccccc1	14 mm	18 mm	Non-toxic	< 6.25 µg/mL	12%			11 mm				
O=C(CSc1nnc(Cc2csc(NC(=O)CCl)n2)n1NC(=O)c1ccccc1)NNC(=O)c1ccccc1			Non-toxic	< 6.25 µg/mL								
Nn1c(S)nnc1Cc1csc(NCCC(=O)O)n1	25 mm	20 mm	Non-toxic	< 6.25 µg/mL	16%			22 mm				
CO[C@H]1/C=C/O[C@@]2(C)Oc3c(C)c(O)c4c(O)c(c(/C=N/N5CCN(C)CC5)c(O)c4c3C2=O)NC(=O)/C(C)=C\C=C\[C@H](C)[C@H](O)[C@@H](C)[C@@H](O)[C@@H](C)[C@H](OC(C)=O)[C@@H]1C [RIFAMPIN]				15 µg/mL (≈ 18.2 µM)			97%					
Nn1c(S)nnc1CSc1nnc(Cc2csc(NC(=O)c3ccccc3)n2)n1NC(=O)c1ccccc1	12 mm	18 mm	Non-toxic	< 6.25 µg/mL	14%			18 mm				
COC(=O)CSc1nnc(Cc2csc(NC(=O)CCl)n2)n1NC(=O)c1ccccc1	24 mm	20 mm	Non-toxic	< 6.25 µg/mL	18%			22 mm				
CC(=O)Nc1nc(Cc2nnc(SCC(=O)NNC(=O)c3ccccc3)n2NC(=O)c2ccccc2)cs1			Non-toxic	< 6.25 µg/mL								
CC(=O)Nc1nc(Cc2nnc(SCC(=O)N/N=C/c3ccccc3)n2NC(=O)c2ccccc2)cs1			Non-toxic	< 6.25 µg/mL		1.56 µM (≈ 0.834 µg/mL)	96%					
CC(=O)NNC(=O)CSc1nnc(Cc2csc(NC(C)=O)n2)n1NC(=O)c1ccccc1	21 mm	10 mm	Non-toxic	< 6.25 µg/mL	18%			18 mm				
COC(=O)CSc1nnc(Cc2csc(NC(C)=O)n2)n1NC(=O)c1ccccc1	22 mm	24 mm	Non-toxic	< 6.25 µg/mL	24%			11 mm				
CC(=O)NNC(=O)CSc1nnc(Cc2csc(NC(=O)CCl)n2)n1NC(=O)c1ccccc1	24 mm	14 mm	Non-toxic	< 6.25 µg/mL	14%			10 mm				
CC(=O)Nc1nc(Cc2nnc(S)n2NC(=O)c2ccccc2)cs1	16 mm	20 mm	Non-toxic	< 6.25 µg/mL	16%			16 mm				
O=C(CCl)NNC(=O)CSc1nnc(Cc2csc(NC(=O)CCl)n2)n1NC(=O)c1ccccc1			Non-toxic	< 6.25 µg/mL								
O=C(CCl)Nc1nc(Cc2nnc(SCSc3nnc(Cc4csc(NC(=O)CCl)n4)n3NC(=O)c3ccccc3)n2NC(=O)c2ccccc2)cs1	22 mm	20 mm	Non-toxic	< 6.25 µg/mL	16%			22 mm				
CC(=O)Nc1nc(Cc2nnc(SCC(=O)NNC(=O)CCl)n2NC(=O)c2ccccc2)cs1			Non-toxic	< 6.25 µg/mL								
